High-throughput results as filed in PubChem.
T cruzi repl: T. cruzi replication inhibition; inhibition, % (no concentration beside the values); hit rate 1.4% among 300,000; T. cruzi beta-gal in NIH3T3, luminescence, 90 h; AID 1885;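 active = mean inhibition across valid replicates above about 55%, limit read from the data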;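 also: signal also drops with host cell toxicity which is not excluded here; higher percent means less beta-gal luminescence so fewer parasites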
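Material: NIH/3T3 host cells with β-galactosidase reporter T. cruzi; Input: 5,000 host fibroblasts per well; Medium: DMEM, 2% fetal bovine serum; Compound: 50 nL DMSO compound solution per well; Schedule: 3 h host attachment, then at least 90 h co-culture; Detection: luminescent β-galactosidase signal after 60 min lysis.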
Calb FLC: C. albicans growth modulation with fluconazole; C. albicans CaCi-2 + fluconazole, Alamar Blue growth, 48 h; growth inhibition, % (concentration not given with the values); hit rate 0.57% among 300,000; AID 1979;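 active = growth inhibition above about 58% in most replicates, limit read from the data, passing the limit was not always enough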;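 also: all wells also contain fluconazole at 8 µg/ml as a sub-toxic cotreatment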
HSF1 inh: HSF1 inhibition. NIH3T3-HGL HSE-luciferase, MG132-induced, luminescence 8 h; stronger effect = lower value. activity change, negative = inhibition, % at 7.5 µM (by protocol). hit rate 0.77% among 300,000. AID 2098;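 active = more than half of replicate wells show activity change below -50%, luminescence cut by over half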;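 also: luciferase reports HSF-1 transcriptional activity via heat shock element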
HSF-1 act: increases HSF-1 driven luciferase reporter signal; NIH3T3-HGL HSF-1 luciferase reporter, MG132, 8 h; 100% = twice DMSO control signal; activation, % at 9 µM; hit rate 1.7% among 300,000; AID 504408;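 active = mean replicate activation of at least 50% with a set share of replicates each reaching 50%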
HIF act: HIF pathway transcriptional activation; activation, % at 7.5 µM (by protocol); hit rate 0.32% among 300,000; U2OS HRE-luciferase reporter, luminescence; normalized: DMSO 0%, desferrioxamine 100%;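 active = mean activation of at least 10% of the iron chelator positive control signal, with at least half of replicates also reaching 10%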
Large screens that a line does not name were inactive. This is a sample that favours compounds with a hit; in the whole collection about 4.4% have one here.

O=C(NCCc1ccccc1)Nc1ccc2c(c1)OCO2	HSF-1 act 62
O=C(COC(=O)COc1ccc(Cl)cc1)NCCNC(=O)COC(=O)COc1ccc(Cl)cc1	none
Cc1cc(C)nc(Nc2cccc(Cl)c2)n1	none
COC(=O)C1=C(CS(=O)(=O)c2ccc(OC)cc2)NC(=O)NC1c1ccccc1 (stereo not given)	Calb FLC inconclusive
S=c1[nH]nc(COc2ccccc2)n1/N=C/C=C/c1ccccc1	none
CCOCC(=O)N1CCc2ccccc21	none
Cc1ccc(NC(=O)C2CC2C)cc1S(=O)(=O)N1CCOCC1 (stereo not given)	T cruzi repl 59.6
O=C1CN(S(=O)(=O)c2ccccc2)CCN1S(=O)(=O)c1ccccc1	none
CCOc1cc(CNCCSc2nnnn2C)cc(Br)c1OCc1ccccc1F	T cruzi repl 68, Calb FLC inconclusive
COc1cc2ccccc2nn1	none
O=C(NCc1ccccc1)c1nc(S(=O)(=O)Cc2ccccc2)ncc1Cl	HSF-1 act 147
CCOC(=O)C1=NNC2(c3ccc(Cl)cc3)C(=O)N(c3ccc(C)cc3)C(=O)C12 (stereo not given)	none
O=C(N/N=C/c1ccccn1)c1ccc(Cl)cc1	HIF act 12
O=C(O)C(Cc1ccccc1)N1C(=O)c2cccc3cccc(c23)C1=O (stereo not given)	none
CCC(C)c1ccc(NC(=O)COc2c(F)c(F)c(C(F)(F)F)c(F)c2F)cc1 (stereo not given)	none
O=C(NCc1ccccc1)c1onc(CSc2ccccc2)c1C(=O)NCC1CC1	T cruzi repl 58.3
COc1ccc(C(=O)Cn2nc(CNc3ccc(Br)cc3)[n+]3c2CCCCC3)cc1	T cruzi repl 59
Cc1ccc(OCC(=O)c2cc(C)n(-c3ccccc3)c2C)c([N+](=O)[O-])n1	HSF1 inh -61.8
O=C1C2CCCCC2C(=O)N1Cc1ccccc1 (stereo not given)	HSF-1 act 68
C=C1CCC[C@]2(C)C[C@H]3OC(=O)C(CNC(C)(CO)CO)[C@H]3CC12 (stereo not given in full)	HSF-1 act 74
CNc1nc(-c2ccccn2)nnc1-c1ccccc1	HIF act 14
CCCCNC(=O)Cn1c(=O)c2c(ncn2CC)n(Cc2ccccc2)c1=O	none
CC(C)(C)NC(=O)NC(=O)CN1CCN(S(=O)(=O)c2ccc3c(c2)CCCC3)CC1	none
CC1=Nc2ccccc2N=C(NC(=O)CN2CCN(c3ccccc3)CC2)C1c1ccccc1 (stereo not given)	T cruzi repl 63
CC(NC=C1C(=O)OC(C)(C)OC1=O)C(=O)O (stereo not given)	T cruzi repl 55
O=C(Cn1cc([N+](=O)[O-])cn1)NCC1CCCO1 (stereo not given)	HSF1 inh -63
CCOc1cc(CNS(=O)(=O)c2ccc3c(c2)CC(=O)N3C)cc(OCC)c1OCC	none
CN=c1scc(-c2ccco2)n1/N=C/c1ccc(O)c(O)c1	HSF1 inh -83
COCCC(=O)N1CCC(Oc2ccc(C(=O)N3C[C@@H]4CCC[C@H]3C4)cc2)CC1	none
Cc1ccc(C(=O)Nc2ncc(Cc3ccccc3)s2)o1	HSF-1 act 54
Cc1ccc(C2c3c(C)nn(-c4ccc([N+](=O)[O-])cc4)c3N=C3C(=O)Nc4ccccc4N32)cc1 (stereo not given)	T cruzi repl 65
CCOc1ccc(NC(=O)CCC(=O)N/N=C/c2ccc3c(c2)OCO3)cc1	Calb FLC 111
Cc1cc(C(=O)COC(=O)c2n[nH]c3ccccc23)c(C)n1CC1CCCO1 (stereo not given)	HSF1 inh -80
Cc1cc(C)cc(N=Cc2ccc([N+](=O)[O-])s2)c1	Calb FLC inconclusive
CSc1ncccc1C(=O)NCCc1ccccc1F	none
N#C/C(=C\c1cccs1)C(=O)Nc1nccs1	HSF-1 act 60
C=CCc1cc(Cl)ccc1OCCNCCN1CCOCC1	T cruzi repl 73
